pIC50: −log10 of the molar value.

As a reminder, the CC50 is the concentration that lowers cell viability or growth by half. For orientation: pIC50 means the negative decadic logarithm of the IC50, by convention in mol/L.

Data set [1] is described as follows: Cytotoxicity against mouse RAW264.7 cells assessed as reduction in survival rate after 24 hrs by MTT assay. It is filed as cell-based. The method in brief:
(§1)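 Cells at 1 × 10⁴/well in DMEM + 10% FBS, exposed to compounds for 24 h at 37 °C, 5% CO₂. After PBS washes, MTT (0.5 mg/mL in medium) added for 1 h at 37 °C; formazan dissolved in DMSO, absorbance read at 540 nm. Viability expressed as % of DMSO control; CC₅₀ is the concentration giving 50% loss of mean viability (N = 3).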

Data set [2] in a line: Cytotoxicity against mouse RAW264.7 cells assessed as survival rate at 10 uM after 24 hrs by MTT assay. The format is cell-based. Conditions: read-out: Activity. In outline:
as §1
For orientation: Tetrazolium dyes change colour on reduction, which living cells bring about.

Data set [3] deals with RAW264.7. In words: Inhibition of RANKL-induced osteoclastogenesis in mouse RAW264.7 cells assessed as TRAP+ multinucleated cells level at 10 uM incubated for 4 days by TRAP staining assay. The format is functional. Details: scale not given: the % may be the effect or the level left. The method in brief:
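Cells plated at 1 × 10³ (96-well) or 5 × 10⁴ (48-well) in α-MEM with 10% FBS, 2 mM […], 100 ng/mL recombinant murine RANKL and compound for 4 days; medium changed on day 2. Fixed in acetone/citrate/formaldehyde for 5 min and TRAP-stained. TRAP⁺ cells with >5 nuclei counted by light microscopy, expressed as % of the RANKL-only group.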

Data set [4] deals with RAW264.7. In words: Inhibition of RANKL-induced osteoclastogenesis in mouse RAW264.7 cells assessed as reduction in TRAP activity incubated for 4 days by TRAP staining assay. The format is functional, cell-based. Conditions: RAW264.7, 96 h. The method in brief:
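RAW264.7 cells were RANKL-differentiated (100 ng/mL recombinant soluble murine RANKL in α-MEM/10% FBS, compounds at various concentrations, 4 days, medium changed day 2). TRAP activity was read with 2 mg/mL 4-nitrophenyl phosphate in 0.09 M citrate buffer for 15 min at 37 °C, stopped with 0.1 N NaOH. Expressed as % of RANKL-only; IC50 is 50% inhibition.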

Data set [5] concerns RAW264.7. In words: Inhibition of RANKL-induced osteoclastogenesis in mouse RAW264.7 cells assessed as TRAP+ multinucleated cells level incubated for 4 days by TRAP staining assay. Conditions: RAW264.7, 96 h. It is filed as functional, cell-based. The method in brief: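 RAW264.7 cells in α-MEM with 10% FBS, 2 mM […], 100 ng/mL recombinant soluble murine RANKL and a range of compound concentrations for 4 days, with medium changed on day 2. Cells fixed in acetone/citrate/formaldehyde for 5 min and TRAP-stained. Cells with >5 nuclei counted by light microscopy and expressed as % of RANKL-only; IC50 is 50% inhibition.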

Regarding `O=C(Nc1ccc(Cl)cc1F)c1ccccc1OCc1ccc(F)cc1F`, in data set [1], the half-maximal cytotoxic concentration (CC50) at 24 h was more than 40 µM. The viability at 24 h, 10 µM in data set [2] worked out at 107%. The Activity in the data set on RAW264.7 [3] is 74.6%.
The corresponding values for `COc1ccc(C(=O)Nc2ccc(I)cc2F)cc1` are 32.8 µM, 91.4% and 89.3%.
The like results for `COc1ccc(C(=O)Nc2ccc(I)cc2F)c(O)c1` were, in that order, 27.6 µM, 94.4% and 39.4%.
The like results for `COc1ccc(C(=O)O)c(O)c1` [4-METHOXYSALICYLIC ACID] were, in that order, more than 40 µM, 99.4% and 79.6%.
Regarding `O=c1oc2ccccc2c(=O)n1-c1ccc(F)cc1F`, the 50% cytotoxic concentration (CC50) at 24 h in data set [1] is more than 40 µM. In data set [2], the viability at 24 h, 10 µM came out at 88.8%. The Activity with RAW264.7 [3] came to 82.5%.
The corresponding values for `COc1ccc2c(=O)n(-c3ccc(F)cc3F)c(=O)oc2c1` are more than 40 µM, 90.9% and 67.5%.
The like results for `O=C(Nc1ccc(I)cc1F)c1ccccc1O` were, in that order, 23.3 µM, 96.7% and 70.6%.
The corresponding values for `O=C(Nc1ccc(F)cc1F)c1ccccc1` are more than 40 µM, 105% and 75.2%.
For `O=C(Nc1ccc(Cl)cc1F)c1ccccc1`, the CC50 at 24 h in data set [1] is more than 40 µM. For the same compound, in data set [2], the viability at 24 h, 10 µM stood at 105%. The Activity with RAW264.7 [3] was 77.9%.
The like results for `COc1ccc(C(=O)Nc2ccc(-c3ccc(Cl)cc3Cl)cc2F)c(O)c1` were, in that order, more than 40 µM, 102% and 92.5%.
On to `COc1ccc(C(=O)Nc2ccc(-c3ccc(F)cc3F)cc2F)c(O)c1`, for which, in data set [1], the CC50 at 24 h is 26.3 µM. The viability at 24 h, 10 µM in data set [2] came out at 64.5%. Besides, the Activity in the data set with RAW264.7 [3] was determined as 50.1%.
As to `O=C(Nc1ccc(I)cc1F)c1ccccc1OCc1ccc(F)cc1F`, in data set [1], the CC50 at 24 h turned out to be 32.6 µM. The viability at 24 h, 10 µM in data set [2] was found to be 85%. In addition, the Activity in the data set on RAW264.7 [3] came to 85.5%.
The like results for `O=C(Nc1ccc(-c2ccc(F)cc2F)cc1F)c1ccccc1O` were, in that order, 28.6 µM, 102% and 100.1%.
For `COc1ccc(C(=O)Nc2ccc(-c3ccc(Cl)cc3F)cc2F)c(O)c1`, the viability at 24 h, 10 µM in data set [2] is 44.5%. For the same compound, the Activity with RAW264.7 [3] was 60.6%.
As to `COc1ccc(C(=O)Nc2ccc(F)cc2F)c(OC)c1`, in data set [1], the cytotoxic concentration (CC50) at 24 h is more than 40 µM. For the same compound, the viability at 24 h, 10 µM in data set [2] is 102%. Further, the Activity with RAW264.7 [3] came to 93%.
The like results for `COc1ccc(C(=O)Nc2ccc(Cl)cc2F)c(OCc2ccc(F)cc2F)c1` were, in that order, more than 40 µM, 107% and 68.7%.
The like results for `O=C(Nc1ccc(-c2ccc(Cl)cc2F)cc1F)c1ccccc1O` were, in that order, 27.2 µM, 90.9% and 84.8%.
As for `O=C(Nc1ccc(Cl)cc1F)c1ccccc1O`, the 50% cytotoxic concentration (CC50) at 24 h in data set [1] was determined as 23.2 µM. In addition, the viability at 24 h, 10 µM in data set [2] was found to be 93%. The Activity in the data set with RAW264.7 [3] amounted to 49.4%. In addition, the figures for the negative-log IC50 (pIC50) with RAW264.7 [4] and in the data set on RAW264.7 [5] were 4.90 and 5.00, respectively.
Turning to `COc1ccc(C(=O)Nc2ccc(I)cc2F)c(OCc2ccc(F)cc2F)c1`, the CC50 at 24 h in data set [1] turned out to be 36.8 µM. Besides, in data set [2], the viability at 24 h, 10 µM stood at 104%. Also, the Activity with RAW264.7 [3] is reported as 51.3%.
The like results for `COc1ccccc1C(=O)Nc1ccc(I)cc1F` were, in that order, more than 40 µM, 95.4% and 106.6%.
The like results for `COc1ccc(C(=O)Nc2ccc(F)cc2F)c(O)c1` were, in that order, more than 40 µM, 89.7% and 74.9%.
The like results for `COc1ccc2c(=O)n(-c3ccc(Cl)cc3F)c(=O)oc2c1` were, in that order, more than 40 µM, 100% and 36%.
With `O=C(Nc1ccc(-c2ccc(Cl)cc2Cl)cc1F)c1ccccc1O`, in data set [1], the CC50 at 24 h was determined as 29.8 µM. For the same compound, in data set [2], the viability at 24 h, 10 µM turned out to be 105%. Moreover, the Activity with RAW264.7 [3] is given as 91.2%.
The corresponding values for `COc1ccccc1C(=O)Nc1ccc(F)cc1F` are more than 40 µM, 108% and 89.1%.
`O=C(O)c1ccccc1O` [SALICYLIC ACID]: the CC50 at 24 h in data set [1] was more than 40 µM.
In the case of `COc1ccc2c(=O)n(-c3ccc(I)cc3F)c(=O)oc2c1`, the 50% cytotoxic concentration (CC50) at 24 h in data set [1] was found to be 30.1 µM. Besides, the viability at 24 h, 10 µM in data set [2] was found to be 103%. The Activity in the data set with RAW264.7 [3] was 44.4%.
The corresponding values for `O=C(Nc1ccc(I)cc1F)c1ccccc1` are more than 40 µM, 105% and 76.8%.
The corresponding values for `COc1ccc(C(=O)Nc2ccc(F)cc2F)c(OCc2ccc(F)cc2F)c1` are more than 40 µM, 106% and 66.2%.
The like results for `COc1ccc(C(=O)Nc2ccc(Cl)cc2F)cc1` were, in that order, more than 40 µM, 106% and 100.4%.
Turning to `COc1ccc(C(=O)Nc2ccc(Cl)cc2F)c(O)c1`, the CC50 at 24 h in data set [1] came to 32.3 µM. Moreover, the viability at 24 h, 10 µM in data set [2] turned out to be 103%. For the same compound, in the data set on RAW264.7 [3], the Activity was 23.8%.
The like results for `COc1ccccc1C(=O)Nc1ccc(Cl)cc1F` were, in that order, more than 40 µM, 102% and 86%.
Consider `O=C(Nc1ccc(F)cc1F)c1ccccc1O`, for which, in data set [1], the CC50 at 24 h was 38.4 µM. Further, in data set [2], the viability at 24 h, 10 µM was found to be 76.1%. Further, in the data set with RAW264.7 [3], the Activity worked out at 85.2%.
The corresponding values for `O=C(Nc1ccc(F)cc1F)c1ccccc1OCc1ccc(F)cc1F` are more than 40 µM, 101% and 97.6%.
The like results for `COc1ccc(C(=O)Nc2ccc(F)cc2F)cc1` were, in that order, more than 40 µM, 102% and 73.3%.
The corresponding values for `COc1ccc(C(=O)Nc2ccc(Cl)cc2F)c(OC)c1` are 13.6 µM, 52.9% and 60.2%.
Regarding `COc1ccc(C(=O)Nc2ccc(I)cc2F)c(OC)c1`, the 50% cytotoxic concentration (CC50) at 24 h in data set [1] was more than 40 µM. Besides, in data set [2], the viability at 24 h, 10 µM worked out at 95%. For the same compound, the Activity in the data set on RAW264.7 [3] is recorded as 92.4%.

Source of the values: ChEMBL document CHEMBL3351250, “Modified salicylanilide and 3-phenyl-2H-benzo[e][1,3]oxazine-2,4(3H)-dione derivatives as novel inhibitors of osteoclast differentiation and bone resorption” (J Med Chem, 2014).
